One data set addresses Cytochrome P450 3A4 (Homo sapiens, UniProt P08684). In words: Drug metabolism assessed as CYP3A4 (unknown origin) mediated metabolite formation. Type of data set: ADME.
Data set [1] is described as follows: In vivo inverse agonist activity at RORgamma in MOG(35-55) peptide/PTX-induced mechanistic C57BL/6 mouse model assessed as anti-CD3 induced IL-17F level in serum at 10 mg/kg, po dosed for 5 days during MOG/PTX priming and followed by 45 mins prior to anti-CD3 challenge and measured after 2 hrs relative to control. In kind it is functional. To be noted: time 5 day. Put shortly: (§1)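 Mice immunized with mouse MOG35-55 peptide plus pertussis toxin. After 5 days, compound given orally as a suspension in methylcellulose 400cp + 1% poloxamer, 45 min before an anti-CD3 challenge. Circulating cytokines measured 2 h later. Comparison vs vehicle by Dunnett post test.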

Data set [2] is described as follows: Stability in human microsomes assessed as unbound intrinsic clearance. In kind it is ADME, Microsome. The gist of the method:
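Unbound intrinsic clearance measured in human and mouse liver microsomes, expressed in L/h/kg. Values are geometric means of at least two separate runs.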

The nature of data set [3]: In vivo inverse agonist activity at RORgamma in MOG(35-55) peptide/PTX-induced mechanistic C57BL/6 mouse model assessed as anti-CD3 induced IL-22 level in serum at 10 mg/kg, po dosed for 5 days during MOG/PTX priming and followed by 45 mins prior to anti-CD3 challenge and measured after 2 hrs relative to control. Type of data set: functional. To be noted: time 5 day. Put shortly: as §1

The nature of data set [4]: Tmax in mouse at 30 mg/kg, po. Type of data set: ADME, organism-based. To be noted: in vivo. The gist of the method:
(§2)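 Mice dosed orally with an ascending-dose series at 10, 30 and 100 mg/kg. Compound given as a suspension in 1% methylcellulose 400cp + 0.1% poloxamer. Plasma Tmax taken from the concentration profiles. The Cmax ratio is expressed relative to the 10 mg/kg dose.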

Data set [5] is described as follows: Half life in mouse at 100 mg/kg, po. To be noted: in vivo. In kind it is ADME, organism-based. The gist of the method:
(§3)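 Oral ascending-dose PK in mice at 100 mg/kg (ratios against 10 mg/kg), given as a suspension in 1% methylcellulose 400cp + 0.1% Poloxamer. Cmax, AUClast and t1/2 come from plasma profiles.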

A short description of data set [6]: Plasma clearance in mouse at 10 mg/kg, po or 1 mg/kg, iv. In kind it is ADME, organism-based. Put shortly:
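Mouse PK with iv 1 mg/kg and po 10 mg/kg, oral dose as a suspension in 1% methylcellulose 400cp + 0.1% Poloxamer 188. Plasma clearance (total and unbound), iv t1/2 and oral bioavailability F were derived from the iv and po profiles.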

A short description of data set [7]: In vivo inverse agonist activity at RORgamma in MOG(35-55) peptide/PTX-induced mechanistic C57BL/6 mouse model assessed as anti-CD3 induced IL-17F level in serum at 100 mg/kg, po dosed for 5 days during MOG/PTX priming and followed by 45 mins prior to anti-CD3 challenge and measured after 2 hrs relative to control. In kind it is functional. To be noted: time 5 day. Put shortly:
as §1

Data set [8] deals with T1, Nuclear receptor ROR-gamma (Homo sapiens, UniProt P51449).
T1 sequence (P51449 whole entry): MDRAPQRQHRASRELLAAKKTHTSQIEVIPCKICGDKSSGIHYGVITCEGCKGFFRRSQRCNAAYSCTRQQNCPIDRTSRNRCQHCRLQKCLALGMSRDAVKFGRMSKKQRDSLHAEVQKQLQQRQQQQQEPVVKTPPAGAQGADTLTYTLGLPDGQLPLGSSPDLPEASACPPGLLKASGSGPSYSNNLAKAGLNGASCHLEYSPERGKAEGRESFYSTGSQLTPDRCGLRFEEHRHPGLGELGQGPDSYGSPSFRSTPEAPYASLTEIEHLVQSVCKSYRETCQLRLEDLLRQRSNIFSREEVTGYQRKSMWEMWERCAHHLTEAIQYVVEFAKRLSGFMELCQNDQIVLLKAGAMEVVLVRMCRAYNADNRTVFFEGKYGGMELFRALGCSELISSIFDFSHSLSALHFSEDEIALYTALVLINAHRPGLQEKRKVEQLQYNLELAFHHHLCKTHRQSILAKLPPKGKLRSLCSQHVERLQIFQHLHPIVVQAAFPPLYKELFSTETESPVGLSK
Description: Inverse agonist activity at pSG5GAL4-DBD/LBD fused human RORgamma receptor expressed in COS7 cells co-expressing 5 copies of GAL4 response element after 18 hrs by luciferase reporter gene based assay. In kind it is cell-based.

Data set [9] concerns Mus musculus. In words: Immunosuppressive activity in PLP (139 to 151 residues)-induced experimental autoimmune encephalomyelitis mouse model assessed as reduction in disease onset at 100 mg/kg, po administered bid starting from immunization relative to control. Type of data set: functional. Put shortly:
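EAE induced in mice by immunization with proteolipid protein peptide PLP139-151; ascending paralysis develops 10–12 days post-immunization. Compound dosed orally b.i.d. starting from immunization. Disease onset/incidence scored relative to control.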

Data set [10] can be described thus: In vivo inverse agonist activity at RORgamma in MOG(35-55) peptide/PTX-induced mechanistic C57BL/6 mouse model assessed as anti-CD3 induced IFNgamma level in serum at 100 mg/kg, po dosed for 5 days during MOG/PTX priming and followed by 45 mins prior to anti-CD3 challenge and measured after 2 hrs relative to control. Type of data set: functional. The settings on record: time 5 day. The gist of the method: as §1

The subject of data set [11] is Mus musculus. In words: In vivo inverse agonist activity at RORgamma in po dosed MOG(35-55) peptide/PTX-induced mechanistic C57BL/6 mouse model assessed as anti-CD3 induced IL-22 level in serum dosed for 5 days during MOG/PTX priming and followed by 45 mins prior to anti-CD3 challenge and measured after 2 hrs relative to control. In kind it is functional, organism-based. To be noted: dose mg/kg 10-100, time 5.0 day. The gist of the method:
as §1

Data set [12] is described as follows: AUClast in mouse at 100 mg/kg, po. In kind it is ADME, organism-based. The arrangement: time 0 - last, route oral, dose 100 mg/kg. To be noted: in vivo. Put shortly: as §3
Data set [13] in a line: Ratio of Cmax in mouse at 100 mg/kg, po to Cmax in mouse at 10 mg/kg, po. To be noted: in vivo. Type of data set: ADME, organism-based. Put shortly:
as §3

A short description of data set [14]: Tmax in mouse at 10 mg/kg, po. In kind it is ADME, organism-based. The settings on record: in vivo. The gist of the method: as §2
Data set [15] can be described thus: Tmax in mouse at 100 mg/kg, po. Type of data set: ADME, organism-based. To be noted: in vivo. Put shortly:
as §2

Results on one molecule are retold here after ChEMBL document CHEMBL4665652, “Discovery of novel quinoline sulphonamide derivatives as potent, selective and orally active RORγ inverse agonists” (Bioorg Med Chem Lett, 2019).

Chain of Cytochrome P450 3A4 (P08684 whole entry): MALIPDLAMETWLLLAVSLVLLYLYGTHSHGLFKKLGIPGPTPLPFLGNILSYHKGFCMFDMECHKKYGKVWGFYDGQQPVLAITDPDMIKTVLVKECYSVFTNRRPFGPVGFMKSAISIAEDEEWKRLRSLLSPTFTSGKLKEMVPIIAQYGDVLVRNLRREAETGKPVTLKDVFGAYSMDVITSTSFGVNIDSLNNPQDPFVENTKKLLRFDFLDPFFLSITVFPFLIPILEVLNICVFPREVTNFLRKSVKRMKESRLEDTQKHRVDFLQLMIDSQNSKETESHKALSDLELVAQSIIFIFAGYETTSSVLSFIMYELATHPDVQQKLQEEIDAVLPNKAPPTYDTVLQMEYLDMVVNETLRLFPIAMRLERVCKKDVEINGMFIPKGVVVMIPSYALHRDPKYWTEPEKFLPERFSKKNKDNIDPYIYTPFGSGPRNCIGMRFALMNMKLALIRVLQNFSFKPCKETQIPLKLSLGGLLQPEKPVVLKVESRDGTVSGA

As to `CNC(=O)[C@@H]1CCCN1S(=O)(=O)c1ccc(Cl)c(COc2cccc3c(-c4cncn4C)cc(C(C)C)nc23)c1Cl`, the Fm at Cytochrome P450 3A4 is listed as 87%. Also, the Activity in data set [1] was -20%; in data set [3], -16%; in [7], -60%; in [10], -81%; in the data set with Mus musculus [11] it was “Dose-dependent effect”. Further, the CL free in data set [2] stood at 33 mL/min/kg. For the same molecule, the Tmax in data set [4] is 0.25 h; in data set [14], 0.25 h; in data set [15], 3 h. This molecule also gave a half-life in data set [5] of 2.2 h. Moreover, in data set [6], the clearance is 27.5 mL/min/kg. The EC50 in [8] was 0.22 µM. Moreover, in the data set with Mus musculus [9], the inhibition in vivo at 100 mg/kg turned out to be 76%. Besides, the AUC(0-t) in data set [12] is 270 µg·h/mL. For the same molecule, the Ratio in data set [13] turned out to be 8.3.
